{
  "source": "ChEMBL document CHEMBL5357042",
  "about": "“Discovery of imidazo[1,2-b]pyridazine-containing TAK1 kinase inhibitors with excellent activities against multiple myeloma” (RSC Med Chem, 2024)",
  "key": {"[1]": {"target": "Platelet-derived growth factor receptor alpha (Homo sapiens) (UniProt P16234)", "sequence (P16234 whole entry, the tested form may be a part)": "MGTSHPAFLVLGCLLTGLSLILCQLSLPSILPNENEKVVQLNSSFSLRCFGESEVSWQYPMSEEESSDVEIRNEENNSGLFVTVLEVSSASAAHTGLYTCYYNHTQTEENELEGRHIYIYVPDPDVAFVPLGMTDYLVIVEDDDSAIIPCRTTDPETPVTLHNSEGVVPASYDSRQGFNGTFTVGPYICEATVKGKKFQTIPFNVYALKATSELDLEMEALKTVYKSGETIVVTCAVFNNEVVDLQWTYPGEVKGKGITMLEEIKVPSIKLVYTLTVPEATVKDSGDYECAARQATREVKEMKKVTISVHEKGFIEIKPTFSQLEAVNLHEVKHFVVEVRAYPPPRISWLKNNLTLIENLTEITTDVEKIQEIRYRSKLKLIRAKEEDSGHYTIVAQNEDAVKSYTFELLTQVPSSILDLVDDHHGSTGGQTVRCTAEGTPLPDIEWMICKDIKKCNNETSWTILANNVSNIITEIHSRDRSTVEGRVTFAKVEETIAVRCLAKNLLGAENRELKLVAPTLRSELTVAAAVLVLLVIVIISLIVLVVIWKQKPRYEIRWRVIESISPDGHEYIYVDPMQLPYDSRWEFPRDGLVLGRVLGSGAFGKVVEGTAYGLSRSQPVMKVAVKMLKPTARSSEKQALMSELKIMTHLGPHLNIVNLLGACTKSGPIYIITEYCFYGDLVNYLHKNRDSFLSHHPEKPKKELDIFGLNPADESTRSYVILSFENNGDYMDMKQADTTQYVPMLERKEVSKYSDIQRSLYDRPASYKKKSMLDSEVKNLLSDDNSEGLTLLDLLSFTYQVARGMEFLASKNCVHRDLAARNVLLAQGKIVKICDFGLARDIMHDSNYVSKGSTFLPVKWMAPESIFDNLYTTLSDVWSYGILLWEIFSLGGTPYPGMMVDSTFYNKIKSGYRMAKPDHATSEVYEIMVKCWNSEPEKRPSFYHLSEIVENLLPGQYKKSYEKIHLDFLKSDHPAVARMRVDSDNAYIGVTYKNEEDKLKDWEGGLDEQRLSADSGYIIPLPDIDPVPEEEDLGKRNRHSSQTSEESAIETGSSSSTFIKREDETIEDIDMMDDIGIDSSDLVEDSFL", "experiment": "Inhibition of human wild type partial length PDGFRA (575 to 1002 residues) expressed in mammalian expression system at 50 to 500 nM by KinomeScan analysis", "details": "dose 50-500 nM"}, "[2]": {"target": "T1, Mitogen-activated protein kinase kinase kinase 7 (Homo sapiens) (UniProt O43318)", "T1 sequence (whole entry)": "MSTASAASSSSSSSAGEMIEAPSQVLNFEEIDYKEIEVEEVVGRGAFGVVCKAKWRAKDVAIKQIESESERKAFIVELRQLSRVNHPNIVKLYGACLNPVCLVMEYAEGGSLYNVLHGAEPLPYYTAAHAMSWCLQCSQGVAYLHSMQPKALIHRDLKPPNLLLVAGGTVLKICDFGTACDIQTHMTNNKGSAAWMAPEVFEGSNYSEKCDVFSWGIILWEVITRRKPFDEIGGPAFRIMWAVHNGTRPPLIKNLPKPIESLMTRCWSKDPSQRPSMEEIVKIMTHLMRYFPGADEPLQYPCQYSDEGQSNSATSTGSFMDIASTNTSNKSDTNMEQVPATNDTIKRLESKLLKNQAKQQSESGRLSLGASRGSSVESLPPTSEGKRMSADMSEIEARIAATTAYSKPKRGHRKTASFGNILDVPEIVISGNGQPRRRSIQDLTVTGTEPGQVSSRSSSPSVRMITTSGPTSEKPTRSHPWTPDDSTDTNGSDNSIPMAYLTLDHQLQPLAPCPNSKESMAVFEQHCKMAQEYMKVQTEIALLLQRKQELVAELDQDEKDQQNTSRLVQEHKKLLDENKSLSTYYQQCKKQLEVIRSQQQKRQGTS", "experiment": "Inhibition of TAK1 (unknown origin) at 500 nM by ADP-Glo kinase assay"}, "[3]": {"target": "Mast/stem cell growth factor receptor Kit (Homo sapiens) (UniProt P10721)", "experiment": "Inhibition of human wild type partial length c-Kit (545 to 952 residues) expressed in mammalian expression system at 50 to 500 nM by KinomeScan analysis", "details": "dose 50-500 nM"}, "[4]": {"target": "RAC-beta serine/threonine-protein kinase (Homo sapiens) (UniProt P31751)", "experiment": "Inhibition of human wild type partial length AKT2 expressed in bacterial expression system at 50 to 500 nM by KinomeScan analysis", "details": "dose 50-500 nM"}, "[5]": {"target": "Fibroblast growth factor receptor 2 (Homo sapiens) (UniProt P21802)", "sequence (P21802 22-821 limits assumed)": "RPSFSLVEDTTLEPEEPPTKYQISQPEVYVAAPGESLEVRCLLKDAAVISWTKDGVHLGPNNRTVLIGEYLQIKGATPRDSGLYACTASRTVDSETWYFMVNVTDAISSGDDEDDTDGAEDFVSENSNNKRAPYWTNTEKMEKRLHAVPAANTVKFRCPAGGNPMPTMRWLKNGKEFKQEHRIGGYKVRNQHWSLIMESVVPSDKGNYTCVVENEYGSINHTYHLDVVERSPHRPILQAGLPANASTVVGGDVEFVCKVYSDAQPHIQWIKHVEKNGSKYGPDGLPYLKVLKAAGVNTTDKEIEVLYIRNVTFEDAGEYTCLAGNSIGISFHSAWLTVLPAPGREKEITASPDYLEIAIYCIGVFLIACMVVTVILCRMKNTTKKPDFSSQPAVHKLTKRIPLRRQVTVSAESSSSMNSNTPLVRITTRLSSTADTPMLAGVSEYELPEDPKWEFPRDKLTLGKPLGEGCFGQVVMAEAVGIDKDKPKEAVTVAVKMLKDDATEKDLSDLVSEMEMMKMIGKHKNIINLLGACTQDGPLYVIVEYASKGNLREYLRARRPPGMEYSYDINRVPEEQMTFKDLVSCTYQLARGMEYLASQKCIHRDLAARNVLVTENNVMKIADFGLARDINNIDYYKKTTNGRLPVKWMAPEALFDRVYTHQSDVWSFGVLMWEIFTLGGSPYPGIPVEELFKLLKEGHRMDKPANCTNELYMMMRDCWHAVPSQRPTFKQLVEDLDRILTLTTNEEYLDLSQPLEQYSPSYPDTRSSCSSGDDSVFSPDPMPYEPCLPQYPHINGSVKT", "experiment": "Inhibition of human wild type partial length FGFR2 (457 to 769 residues) expressed in bacterial expression system at 50 to 500 nM by KinomeScan analysis", "details": "dose 50-500 nM"}, "[6]": {"target": "RAC-alpha serine/threonine-protein kinase (Homo sapiens) (UniProt P31749)", "sequence (P31749 whole entry)": "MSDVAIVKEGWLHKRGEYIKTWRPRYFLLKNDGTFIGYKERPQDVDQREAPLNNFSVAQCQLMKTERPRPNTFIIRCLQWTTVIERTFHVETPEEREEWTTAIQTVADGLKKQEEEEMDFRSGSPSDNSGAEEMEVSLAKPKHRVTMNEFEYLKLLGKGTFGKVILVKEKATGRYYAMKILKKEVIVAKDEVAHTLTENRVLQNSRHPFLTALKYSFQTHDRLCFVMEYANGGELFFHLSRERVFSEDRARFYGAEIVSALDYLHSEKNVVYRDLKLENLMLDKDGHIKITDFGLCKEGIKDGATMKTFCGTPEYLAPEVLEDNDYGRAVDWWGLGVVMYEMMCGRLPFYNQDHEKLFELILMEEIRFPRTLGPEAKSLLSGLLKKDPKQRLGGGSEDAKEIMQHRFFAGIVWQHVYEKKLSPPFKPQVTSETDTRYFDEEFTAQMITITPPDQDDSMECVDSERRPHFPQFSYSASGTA", "experiment": "Inhibition of human wild type partial length AKT1 expressed in bacterial expression system at 50 to 500 nM by KinomeScan analysis", "details": "dose 50-500 nM"}, "[7]": {"target": "Platelet-derived growth factor receptor beta (Homo sapiens) (UniProt P09619)", "sequence (P09619 whole entry, the tested form may be a part)": "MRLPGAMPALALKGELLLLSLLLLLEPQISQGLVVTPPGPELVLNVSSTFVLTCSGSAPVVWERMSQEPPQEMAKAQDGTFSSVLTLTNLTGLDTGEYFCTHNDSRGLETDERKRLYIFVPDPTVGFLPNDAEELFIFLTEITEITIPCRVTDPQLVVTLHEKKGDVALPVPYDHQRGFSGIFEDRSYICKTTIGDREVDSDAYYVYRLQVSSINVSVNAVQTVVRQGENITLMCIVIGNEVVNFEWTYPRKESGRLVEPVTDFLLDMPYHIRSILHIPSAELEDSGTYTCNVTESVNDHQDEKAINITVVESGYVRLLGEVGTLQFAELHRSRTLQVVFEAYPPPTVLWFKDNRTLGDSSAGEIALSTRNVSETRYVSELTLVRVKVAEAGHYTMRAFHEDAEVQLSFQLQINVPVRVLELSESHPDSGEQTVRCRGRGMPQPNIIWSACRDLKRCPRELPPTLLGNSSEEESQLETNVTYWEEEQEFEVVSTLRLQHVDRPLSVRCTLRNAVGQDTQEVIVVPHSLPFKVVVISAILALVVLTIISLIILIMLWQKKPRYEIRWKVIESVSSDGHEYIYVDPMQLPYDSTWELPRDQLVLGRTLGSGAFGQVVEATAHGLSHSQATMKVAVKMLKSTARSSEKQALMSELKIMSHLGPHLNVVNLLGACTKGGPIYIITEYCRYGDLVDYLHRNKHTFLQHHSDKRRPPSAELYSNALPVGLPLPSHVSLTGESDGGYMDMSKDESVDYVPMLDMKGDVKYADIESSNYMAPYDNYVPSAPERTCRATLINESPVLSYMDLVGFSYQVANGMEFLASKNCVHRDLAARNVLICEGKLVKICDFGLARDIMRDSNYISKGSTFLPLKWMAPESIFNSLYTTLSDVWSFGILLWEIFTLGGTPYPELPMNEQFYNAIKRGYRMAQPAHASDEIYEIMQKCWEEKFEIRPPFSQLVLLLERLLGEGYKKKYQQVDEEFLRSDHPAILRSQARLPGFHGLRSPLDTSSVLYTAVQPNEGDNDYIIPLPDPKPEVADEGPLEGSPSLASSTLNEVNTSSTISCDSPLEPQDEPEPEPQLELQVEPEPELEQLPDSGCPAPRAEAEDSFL", "experiment": "Inhibition of human wild type partial length PDGFRB (582 to 1009 residues) expressed in bacterial expression system at 50 to 500 nM by KinomeScan analysis", "details": "dose 50-500 nM"}, "[8]": {"target": "Fibroblast growth factor receptor 3 (Homo sapiens) (UniProt P22607)", "experiment": "Inhibition of human wild type partial length FGFR3 (442 to 771 residues) expressed in bacterial expression system at 50 to 500 nM by KinomeScan analysis", "details": "dose 50-500 nM"}, "[9]": {"target": "Serine/threonine-protein kinase B-raf (Homo sapiens) (UniProt P15056)", "sequence (P15056 whole entry, the tested form may be a part)": "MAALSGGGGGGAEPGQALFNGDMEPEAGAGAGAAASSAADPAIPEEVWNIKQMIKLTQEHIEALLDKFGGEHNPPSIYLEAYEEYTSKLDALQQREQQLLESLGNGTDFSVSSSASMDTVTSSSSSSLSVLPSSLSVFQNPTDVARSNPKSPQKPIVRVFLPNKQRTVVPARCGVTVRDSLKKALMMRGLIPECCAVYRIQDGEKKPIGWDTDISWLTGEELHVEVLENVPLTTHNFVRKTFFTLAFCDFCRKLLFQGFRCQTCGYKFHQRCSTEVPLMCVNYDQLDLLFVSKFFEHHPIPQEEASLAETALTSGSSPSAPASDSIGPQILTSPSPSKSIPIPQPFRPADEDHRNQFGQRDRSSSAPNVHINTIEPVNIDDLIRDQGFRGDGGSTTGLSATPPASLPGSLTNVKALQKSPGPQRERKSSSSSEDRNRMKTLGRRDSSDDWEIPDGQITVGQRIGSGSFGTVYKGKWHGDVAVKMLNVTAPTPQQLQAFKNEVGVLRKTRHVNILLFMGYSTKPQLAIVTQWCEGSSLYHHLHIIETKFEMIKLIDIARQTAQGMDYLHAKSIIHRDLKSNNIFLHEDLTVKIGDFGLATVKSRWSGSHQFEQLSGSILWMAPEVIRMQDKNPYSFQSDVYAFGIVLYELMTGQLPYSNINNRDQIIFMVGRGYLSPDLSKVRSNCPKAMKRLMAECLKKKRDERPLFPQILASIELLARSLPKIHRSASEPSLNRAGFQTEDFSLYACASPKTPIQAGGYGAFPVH", "experiment": "Inhibition of human wild type partial length BRAF (429 to 741 residues) expressed in mammalian expression system at 50 to 500 nM by KinomeScan analysis", "details": "dose 50-500 nM"}, "[10]": {"target": "Mitogen-activated protein kinase kinase kinase 7 (Mus musculus) (UniProt Q62073)", "sequence (Q62073 whole entry)": "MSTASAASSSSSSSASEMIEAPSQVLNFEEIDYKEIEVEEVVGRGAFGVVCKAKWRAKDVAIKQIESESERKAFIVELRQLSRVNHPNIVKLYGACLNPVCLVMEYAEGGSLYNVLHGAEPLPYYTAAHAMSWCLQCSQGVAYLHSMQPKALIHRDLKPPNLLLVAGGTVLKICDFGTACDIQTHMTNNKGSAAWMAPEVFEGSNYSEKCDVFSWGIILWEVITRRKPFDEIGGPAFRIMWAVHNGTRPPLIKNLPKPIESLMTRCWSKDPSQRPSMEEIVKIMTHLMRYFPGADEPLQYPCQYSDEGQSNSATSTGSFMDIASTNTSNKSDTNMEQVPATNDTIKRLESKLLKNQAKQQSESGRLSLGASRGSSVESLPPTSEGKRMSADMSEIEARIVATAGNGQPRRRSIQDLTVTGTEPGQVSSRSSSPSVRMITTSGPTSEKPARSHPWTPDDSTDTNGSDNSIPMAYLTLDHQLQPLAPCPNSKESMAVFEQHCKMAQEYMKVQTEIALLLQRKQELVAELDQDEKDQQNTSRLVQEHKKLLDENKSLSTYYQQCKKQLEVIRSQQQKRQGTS", "experiment": "Inhibition of TAK1 in mouse MPC-11 cells assessed as reduction in TAK1 phosphorylation at Ser412 residue at 0.1 to 0.5 uM incubated for 48 hrs by Western blot analysis", "assay_type": "cell-based", "details": "dose 0.1-0.5 µM", "summary_of_the_method": "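MPC-11 cells (0.5–1 × 10⁶/well) seeded, treated after 24 h for 48 h; DMSO control. BCA protein quantitation, 10% SDS-PAGE, PVDF; pTAK1, TAK1, β-actin antibodies overnight 4 °C, HRP secondaries 2 h 24 °C, chemiluminescence. Bands quantified relative to actin; duplicates, mean and standard deviation.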"}, "[11]": {"target": "Proto-oncogene tyrosine-protein kinase receptor Ret (Homo sapiens) (UniProt P07949)", "experiment": "Inhibition of human RET at 50 to 500 nM by KinomeScan analysis", "details": "dose 50-500 nM"}, "[12]": {"target": "T1, Mitogen-activated protein kinase kinase kinase 7 (Homo sapiens)", "experiment": "Inhibition of TAK1 (unknown origin) at 100 nM by ADP-Glo kinase assay"}, "[13]": {"target": "Aurora kinase A (Homo sapiens) (UniProt O14965)", "experiment": "Inhibition of human wild type partial length Aurora A (122 to 401 residues) expressed in mammalian expression system at 50 to 500 nM by KinomeScan analysis", "details": "dose 50-500 nM"}, "[14]": {"target": "Tyrosine-protein kinase ZAP-70 (Homo sapiens) (UniProt P43403)", "experiment": "Inhibition of human wild type partial length ZAP70 (20 to 299 residues) expressed in mammalian expression system at 50 to 500 nM by KinomeScan analysis", "details": "dose 50-500 nM"}, "[15]": {"target": "cAMP-dependent protein kinase catalytic subunit alpha (Homo sapiens) (UniProt P17612)", "experiment": "Inhibition of human wild type partial length PKAC-alpha (10 to 351 residues) expressed in bacterial expression system at 50 to 500 nM by KinomeScan analysis", "details": "dose 50-500 nM"}, "[16]": {"target": "Mitogen-activated protein kinase kinase kinase 7 (Homo sapiens, UniProt O43318)", "experiment": "Inhibition of human TAK1 using casein as substrate in presence of [gamma-33P]-ATP by radiometric hotspot kinase assay"}, "[17]": {"system": "MPC-11", "experiment": "Cytotoxicity against mouse MPC-11 cells assessed as reduction in cell viability incubated for 72 hrs by CellTiter-Blue assay", "assay_type": "functional", "summary_of_the_method": "(§1)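 H929 (RPMI, 10% heat-inactivated FBS) or MPC-11 (DMEM, 10% FBS) cells, under 10 passages, 37 °C, 5% CO₂; 4–5 × 10³ cells/well seeded, 24 h, then compound at various concentrations for 72 h. CellTiter-Blue added for 3 h, fluorescence ex/em 560/590 nm. Normalized to DMSO-treated cells; triplicate, mean and standard deviation.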"}, "[18]": {"target": "T1, Mitogen-activated protein kinase kinase kinase 7 (Homo sapiens)", "experiment": "Inhibition of TAK1 (unknown origin) at 20 nM by ADP-Glo kinase assay"}, "[19]": {"target": "Aurora kinase B (Homo sapiens) (UniProt Q96GD4)", "experiment": "Inhibition of human wild type partial length Aurora B (25 to 303 residues) expressed in mammalian expression system at 50 to 500 nM by KinomeScan analysis", "details": "dose 50-500 nM"}, "[20]": {"target": "Epidermal growth factor receptor (Homo sapiens) (UniProt P00533)", "experiment": "Inhibition of human wild type partial length EGFR (669 to 1011 residues) expressed in bacterial expression system at 50 to 500 nM by KinomeScan analysis", "details": "dose 50-500 nM"}, "[21]": {"target": "Vascular endothelial growth factor receptor 2 (Homo sapiens) (UniProt P35968)", "experiment": "Inhibition of human wild type partial length VEGFR2 (787 to 1253 residues) expressed in mammalian expression system at 50 to 500 nM by KinomeScan analysis", "details": "dose 50-500 nM"}, "[22]": {"system": "NCI-H929", "experiment": "Cytotoxicity against human NCI-H929 cells assessed as reduction in cell viability incubated for 72 hrs by CellTiter-Blue assay", "assay_type": "functional", "summary_of_the_method": "as §1"}, "[23]": {"target": "Tyrosine-protein kinase JAK2 (Homo sapiens) (UniProt O60674)", "experiment": "Inhibition of human wild type partial length JAK2 (829 to 1132 residues) expressed in mammalian expression system at 50 to 500 nM by KinomeScan analysis", "details": "dose 50-500 nM"}},
  "note": "Active and inactive are the calls of the source. The rule behind the calls is not given here.",
  "data": [
    {"molecule": "C[C@@H]1CN(c2ccc3ncc(-c4ccc5[nH]nc(C6CC6)c5c4)n3n2)C[C@H](C)O1", "values": [
      {"measurement": "inhibition", "setting": "[1]", "result": "Active"},
      {"measurement": "inhibition", "setting": "[2]", "result": 100, "unit": "%"},
      {"measurement": "inhibition", "setting": "[3]", "result": "Active"},
      {"measurement": "inhibition", "setting": "[4]", "result": "Active"},
      {"measurement": "inhibition", "setting": "[5]", "result": "Active"},
      {"measurement": "inhibition", "setting": "[6]", "result": "Active"},
      {"measurement": "inhibition", "setting": "[7]", "result": "Active"},
      {"measurement": "inhibition", "setting": "[8]", "result": "Active"},
      {"measurement": "inhibition", "setting": "[9]", "result": "Active"},
      {"measurement": "inhibition", "setting": "[10]", "result": "Active"},
      {"measurement": "inhibition", "setting": "[11]", "result": "Active"},
      {"measurement": "inhibition", "setting": "[12]", "result": "> 50", "unit": "%"},
      {"measurement": "inhibition", "setting": "[13]", "result": "Active"},
      {"measurement": "inhibition", "setting": "[14]", "result": "Active"},
      {"measurement": "inhibition", "setting": "[15]", "result": "Active"},
      {"measurement": "IC50", "setting": "[16]", "result": 55, "unit": "nM"},
      {"measurement": "GI50", "setting": "[17]", "result": 41, "unit": "nM"},
      {"measurement": "inhibition", "setting": "[18]", "result": "> 50", "unit": "%"},
      {"measurement": "inhibition", "setting": "[19]", "result": "Active"},
      {"measurement": "inhibition", "setting": "[20]", "result": "Active"},
      {"measurement": "inhibition", "setting": "[21]", "result": "Active"},
      {"measurement": "GI50", "setting": "[22]", "result": 43, "unit": "nM"},
      {"measurement": "inhibition", "setting": "[23]", "result": "Active"}
    ]}
  ]
}
